Data on nine molecules can be found in ChEMBL document CHEMBL3808312, “Bioactive Constituents of Glycyrrhiza uralensis (Licorice): Discovery of the Effective Components of a Traditional Herbal Medicine” (J Nat Prod, 2016).

Experiment [1] has as its system Influenza A virus. As to the kind of experiment: Antiviral activity against Influenza A virus A/WSN/33(H1N1) infected in MDCK cells at 100 uM preincubated with virus for 15 mins followed by cells addition measured at 36 hrs post infection. Type of experiment: functional, A/WSN/1933(H1N1). The procedure, abridged: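 MDCK canine kidney cells grown in DMEM and infected with influenza A/WSN/33 (H1N1). Compounds screened at 100 μM. Oseltamivir phosphate served as the positive control.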

Experiment [2] has as its system Influenza A virus. Kind of experiment: Antiviral activity against Influenza A virus A/WSN/33(H1N1) infected in dog MDCK cells preincubated with virus for 15 mins followed by cells addition measured at 36 hrs post infection. Type of experiment: functional, organism-based. As to conditions: A/WSN/1933(H1N1).

pIC50: −log10 of the molar value.

`CC(=O)O[C@H]1C[C@@](C)(C(=O)O)C[C@H]2C3=CC(=O)[C@H]4[C@]5(C)CC[C@@H](O[C@@H]6O[C@H](C(=O)O)[C@H](O)[C@H](O)[C@H]6O[C@H]6O[C@@H](CO)[C@H](O)[C@@H](O)[C@@H]6O[C@H]6O[C@H](C)[C@@H](O)[C@H](O)[C@@H]6O)C(C)(C)[C@H]5CC[C@]4(C)[C@@]3(C)CC[C@]12C` yielded an Activity with Influenza A virus [1] of 47%. The molecule further gave a negative logarithm of the IC50 (pIC50) with Influenza A virus [2] of 4.40.
Regarding `C[C@@H]1O[C@@H](O[C@H]2[C@H](O[C@@H]3[C@@H](O[C@@H]4CC[C@]5(C)[C@H](CC[C@@]6(C)[C@H]5C(=O)C=C5[C@@H]7C[C@]8(C)C[C@@H](COC8=O)[C@@]7(C)CC[C@@]56C)C4(C)C)O[C@@H](C(=O)O)[C@H](O)[C@H]3O)O[C@H](C(=O)O)[C@@H](O)[C@@H]2O)[C@H](O)[C@H](O)[C@H]1O`, in the experiment with Influenza A virus [1], the Activity turned out to be 47%. The negative-log IC50 (pIC50) with Influenza A virus [2] was 4.40.
The corresponding values for `CC(=O)O[C@@H]1C[C@](C)(C=O)C[C@@H]2C3=CC(=O)[C@@H]4[C@@]5(C)CC[C@H](O[C@@H]6O[C@H](C(=O)O)[C@@H](O)[C@H](O)[C@H]6O[C@@H]6O[C@H](C(=O)O)[C@@H](O)[C@H](O)[C@H]6O)C(C)(C)[C@@H]5CC[C@@]4(C)[C@]3(C)CC[C@]21C` are 47% and 4.40.
In the experiment with Influenza A virus [1], `CC1(C)[C@@H](O[C@@H]2O[C@H](C(=O)O)[C@@H](O)[C@H](O)[C@H]2O[C@@H]2OC[C@H](O)[C@H](O)[C@H]2O)CC[C@]2(C)[C@H]3C(=O)C=C4[C@H]5C[C@@](C)(C(=O)O)CC[C@]5(C)CC[C@@]4(C)[C@]3(C)CC[C@@H]12` gave an Activity of 47%. The pIC50 in the experiment on Influenza A virus [2] was 4.40.
The like results for `CC1(C)[C@@H](O[C@@H]2O[C@H](C(=O)O)[C@@H](O)[C@H](O[C@@H]3O[C@H](C(=O)O)[C@@H](O)[C@H](O)[C@H]3O)[C@H]2O)CC[C@]2(C)[C@H]3C(=O)C=C4[C@H]5C[C@@](C)(C(=O)O)CC[C@]5(C)CC[C@@]4(C)[C@]3(C)CC[C@@H]12` were, in that order, 47% and 4.40.
The like results for `CC1(C)[C@H]2CC[C@@]3(C)[C@@H](C(=O)C=C4[C@@H]5C[C@]6(C)C[C@@H](COC6=O)[C@@]5(C)CC[C@@]43C)[C@]2(C)CC[C@H]1O[C@@H]1O[C@H](C(=O)O)[C@@H](O)[C@H](O)[C@H]1O[C@@H]1O[C@H](C(=O)O)[C@@H](O)[C@H](O)[C@H]1O` were, in that order, 47% and 4.40.
For `CC1(C)[C@@H](O[C@H]2O[C@H](C(=O)O)[C@@H](O)[C@H](O)[C@H]2O[C@@H]2O[C@H](C(=O)O)[C@@H](O)[C@H](O)[C@H]2O)CC[C@]2(C)[C@H]3C(=O)C=C4[C@@H]5C[C@@](C)(C(=O)O)CC[C@]5(C)CC[C@@]4(C)[C@]3(C)CC[C@@H]12` [GLYCYRRHIZIN], the Activity in the experiment on Influenza A virus [1] stood at 47%. Further, the pIC50 in the experiment with Influenza A virus [2] was 4.40.
The corresponding values for `C[C@]1(C(=O)O)CC[C@]2(C)CC[C@]3(C)C(=CC(=O)[C@@H]4[C@@]5(C)CC[C@H](O[C@@H]6O[C@H](C(=O)O)[C@@H](O)[C@H](O)[C@H]6O[C@@H]6O[C@H](C(=O)O)[C@@H](O)[C@H](O)[C@H]6O)[C@](C)(CO)[C@@H]5CC[C@]43C)[C@H]2C1` are 47% and 4.40.
For the molecule `CC1(C)[C@@H](O[C@@H]2O[C@H](C(=O)O)[C@@H](O)[C@H](O)[C@H]2O[C@@H]2O[C@H](C(=O)O)[C@@H](O)[C@H](O)[C@H]2O)CC[C@]2(C)[C@H]3C(=O)C=C4[C@H]5C[C@](C)(C(=O)O)CC[C@]5(C)CC[C@@]4(C)[C@]3(C)CC[C@@H]12`, the Activity in the experiment on Influenza A virus [1] stood at 47%. The same molecule showed a pIC50 in the experiment on Influenza A virus [2] of 4.40.

What is called pIC50 is the negative decadic logarithm of the IC50, by convention in mol/L.
